Test results taken from ChEMBL document CHEMBL1124172 (J Med Chem, 1988).
In brackets after ≈: the same amount, converted by molar mass. Activity calls are given as the source filed them. No cut-off for these calls is given here.

What was measured:
Mus musculus [1] = assay: In vivo antitumor activity against P388 Lymphocytic Leukemia measured as Survivors on day 5 at 15.5 mg/kg; 5/6; format: functional
Mus musculus [2] = assay: In vivo antitumor activity against P388 Lymphocytic Leukemia measured as Survivors on day 5 at 7.75 mg/kg; 6/6; format: functional
Mus musculus [3] = assay: In vivo antitumor activity against P388 Lymphocytic Leukemia measured as survivors on day 5 at 62 mg/kg; 6/6; format: functional
Mus musculus [4] = assay: In vivo antitumor activity against P388 Lymphocytic Leukemia in mice at 15.5 mg/kg expressed as T/C value; format: functional
Mus musculus [5] = assay: In vivo antitumor activity against P388 Lymphocytic Leukemia in mice at 31 mg/kg expressed as T/C value; format: functional
Mus musculus [6] = assay: In vivo antitumor activity against P388 Lymphocytic Leukemia in mice at 62 mg/kg expressed as T/C value; format: functional
Mus musculus [7] = assay: In vivo antitumor activity against P388 Lymphocytic Leukemia in mice at 7.75 mg/kg expressed as T/C value; format: functional
Mus musculus [8] = assay: In vivo antitumor activity against P388 Lymphocytic Leukemia measured as Survivors on day 5 at 31 mg/kg; 6/6; format: functional
A204 = assay: In vitro cytotoxicity against human A204 Rhabdomyosarcoma cell line; format: functional, cell-based
How it was run: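 A204 human rhabdomyosarcoma soft-agarose colony assay. 10^4 trypsin/EDTA-dissociated cells in 0.3% agarose over a 0.5% agarose base, in DMEM with 10% FCS, at 37 °C and 5% CO2. Compound was applied in an upper medium layer on day 1 for 24 h, then washed out. Colonies >60 µm were counted after 7–9 days by tetrazolium stain and image analysis. Quadruplicates with vehicle controls, at least four concentrations up to 100 or 1000 µg/mL. IC50 from a monoexponential least-squares fit over at least three preparations, mean ± SE.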

Mus musculus [9] = assay: In vivo antitumor activity against P388 Lymphocytic Leukemia measured as Survivors on day 5 at 200 mg/kg, w.r.t. compound 6; 4/4; format: functional
Mus musculus [10] = assay: In vivo antitumor activity against P388 Lymphocytic Leukemia in mice at 400 mg/kg expressed as T/C value w.r.t. compound 6; format: functional
Mus musculus [11] = assay: In vivo antitumor activity against P388 Lymphocytic Leukemia measured as Survivors on day 5 at 800 mg/kg, w.r.t. compound 6; 4/4; format: functional
Mus musculus [12] = assay: In vivo antitumor activity against P388 Lymphocytic Leukemia in mice at 200 mg/kg expressed as T/C value w.r.t. compound 6; format: functional
Mus musculus [13] = assay: In vivo antitumor activity against P388 Lymphocytic Leukemia measured as Survivors on day 5 at 400 mg/kg, w.r.t. compound 6; 4/4; format: functional
Mus musculus [14] = assay: In vivo antitumor activity against P388 Lymphocytic Leukemia in mice at 800 mg/kg expressed as T/C value w.r.t. compound 6; format: functional
Mus musculus [15] = assay: In vivo antitumor activity against P388 Lymphocytic Leukemia measured as Survivors on day 5 at 200 mg/kg, w.r.t. compound 6; 5/6; format: functional
Mus musculus [16] = assay: In vivo antitumor activity against P388 Lymphocytic Leukemia measured as Survivors on day 5 at 100 mg/kg, w.r.t. compound 6; 6/6; format: functional
Mus musculus [17] = assay: In vivo antitumor activity against P388 Lymphocytic Leukemia in mice at 100 mg/kg expressed as T/C value w.r.t. compound 6; format: functional
Mus musculus [18] = assay: In vivo antitumor activity against P388 Lymphocytic Leukemia measured as Survivors on day 5 at 800 mg/kg, w.r.t. compound 6; 6/6; format: functional
Mus musculus [19] = assay: In vivo antitumor activity against P388 Lymphocytic Leukemia measured as Survivors on day 5 at 400 mg/kg, w.r.t. compound 6; 6/6; format: functional
Mus musculus [20] = assay: In vivo antitumor activity against P388 Lymphocytic Leukemia measured as Survivors on day 5 at 1300 mg/kg; 0/6; format: functional
Mus musculus [21] = assay: In vivo antitumor activity against P388 Lymphocytic Leukemia measured as Survivors on day 5 at 162.50 mg/kg; 6/6; format: functional; details: dose 162.5 mg/kg
Mus musculus [22] = assay: In vivo antitumor activity against P388 Lymphocytic Leukemia measured as Survivors on day 5 at 325 mg/kg; 0/6; format: functional
Mus musculus [23] = assay: In vivo antitumor activity against P388 Lymphocytic Leukemia in mice at 325 mg/kg expressed as T/C value); Toxic; format: toxicity, organism-based; design: dose 325 mg/kg
Mus musculus [24] = assay: In vivo antitumor activity against P388 Lymphocytic Leukemia in mice at 40.60 mg/kg expressed as T/C value (repeat); format: functional; details: dose 40.6 mg/kg
Mus musculus [25] = assay: In vivo antitumor activity against P388 Lymphocytic Leukemia measured as survivors on day 5 at 81.25 mg/kg (repeat); 6/6; format: functional
Mus musculus [26] = assay: In vivo antitumor activity against P388 Lymphocytic Leukemia measured as survivors on day 5 at 162.50 mg/kg (repeat); 6/6; format: functional; details: dose 162.5 mg/kg
Mus musculus [27] = assay: In vivo antitumor activity against P388 Lymphocytic Leukemia measured as survivors on day 5 at 325 mg/kg (repeat); 0/6; format: functional
Mus musculus [28] = assay: In vivo antitumor activity against P388 Lymphocytic Leukemia measured as survivors on day 5 at 40.60 mg/kg (repeat); 6/6; format: functional; details: dose 40.6 mg/kg
Mus musculus [29] = assay: In vivo antitumor activity against P388 Lymphocytic Leukemia in mice at 1300 mg/kg expressed as T/C value; Toxic; format: toxicity, organism-based; design: dose 1300 mg/kg
Mus musculus [30] = assay: In vivo antitumor activity against P388 Lymphocytic Leukemia in mice at 162.50 mg/kg expressed as T/C value; format: functional; details: dose 162.5 mg/kg
Mus musculus [31] = assay: In vivo antitumor activity against P388 Lymphocytic Leukemia in mice at 162.5 mg/kg expressed as T/C value(repeat); format: functional
Mus musculus [32] = assay: In vivo antitumor activity against P388 Lymphocytic Leukemia measured as Survivors on day 5 at 650 mg/kg; 0/6; format: functional
Mus musculus [33] = assay: In vivo antitumor activity against P388 Lymphocytic Leukemia in mice at 650 mg/kg expressed as T/C value; Toxic; format: toxicity, organism-based; design: dose 650 mg/kg
Mus musculus [34] = assay: In vivo antitumor activity against P388 Lymphocytic Leukemia in mice at 81.25 mg/kg expressed as T/C value (repeat); format: functional
P388 = assay: Weight difference when tested in vivo for antitumor activity against P388 Lymphocytic Leukemia; weight difference expressed as (T-C); format: functional, Mus musculus
Mus musculus [35] = assay: Weight difference when tested in vivo for antitumor activity against P388 Lymphocytic Leukemia; weight difference expressed as (T-C); Not active; format: functional, organism-based
Mus musculus [36] = assay: In vivo antitumor activity against P388 Lymphocytic Leukemia in mice expressed as T/C value; Toxic

CCC(O)(C(=O)OCC1=CC[N+]2([O-])CC[C@H](OC(=O)[C@](O)(CC)c3ccccc3)[C@@H]12)c1ccccc1 (stereo partly drawn)
Survivors (Mus musculus [1]): 5 | Survivors (Mus musculus [2]): 6 | Survivors (Mus musculus [3]): 6 | T/C (Mus musculus [4]): 100% | T/C (Mus musculus [5]): 109% | T/C (Mus musculus [6]): 127% | T/C (Mus musculus [7]): 106% | Survivors (Mus musculus [8]): 6

CC(C)[C@](O)(C(=O)OCC1=CC[N+]2([O-])CC[C@@H](O)[C@@H]12)[C@H](C)O (stereo partly drawn) [INDICINE N-OXIDE]
IC50 (A204): 125 µg/mL (≈ 396 µM)

C[C@H]1C(=O)O[C@@H]2CC[N+]3([O-])CC=C(COC(=O)[C@](C)(O)[C@]1(C)O)[C@H]23 (stereo partly drawn) [MONOCROTALINE N-OXIDE]
IC50 (A204): 721 µg/mL (≈ 2110 µM)

CC(C)C(O)(C(=O)OC1CCN2CCC(CO)C12)C(C)O (stereo not drawn)
Survivors (Mus musculus [9]): 4 | T/C (Mus musculus [10]): 123% | Survivors (Mus musculus [11]): 4 | T/C (Mus musculus [12]): 126% | Survivors (Mus musculus [13]): 4 | T/C (Mus musculus [14]): 180%

CC(C)C(O)(C(=O)OCC1CCN2CC[C@@H](O)[C@@H]12)C(C)O.CC(C)C(O)(C(=O)OCC1CC[N+]2([O-])CC[C@@H](O)[C@@H]12)C(C)O (stereo partly drawn)
Survivors (Mus musculus [15]): 5 | Survivors (Mus musculus [16]): 6 | T/C (Mus musculus [17]): 101% | T/C (Mus musculus [10]): 120% | Survivors (Mus musculus [18]): 6 | T/C (Mus musculus [12]): 118% | Survivors (Mus musculus [19]): 6 | T/C (Mus musculus [14]): 146%

CC(C)C(O)(C(=O)OCC1CCN2CC[C@@H](O)[C@@H]12)C(C)O (stereo partly drawn)
Survivors (Mus musculus [20]): 0 | Survivors (Mus musculus [21]): 6 | Survivors (Mus musculus [22]): 0 | T/C (Mus musculus [23]): Toxic | T/C (Mus musculus [24]): 96% | Survivors (Mus musculus [25]): 6 | Survivors (Mus musculus [26]): 6 | Survivors (Mus musculus [27]): 0 | Survivors (Mus musculus [28]): 6 | T/C (Mus musculus [29]): Toxic | T/C (Mus musculus [30]): 92% | T/C (Mus musculus [31]): 98% | Survivors (Mus musculus [32]): 0 | T/C (Mus musculus [33]): Toxic | T/C (Mus musculus [34]): 102% | Weight difference (P388): 0.5 | Weight difference (Mus musculus [35]): inactive | IC50 (A204): 400 µg/mL (≈ 1330 µM) | T/C (Mus musculus [36]): Toxic
